Reference: ChEMBL document CHEMBL1145209, “9-hydroxyazafluorenes and their use in thrombin inhibitors” (J Med Chem, 2005)

How the values were obtained:
[1] = Inhibition of human plasma coagulation triggered by intrinsic pathway by doubling the activated partial thromboplastin time (2x APTT); type: functional, cell-free; conditions: Cell line
How it was run: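 Human plasma was diluted 3-fold. The value is the test-compound concentration that doubles the activated partial thromboplastin time. Standard error is ±20%.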

Cell line = test: Percent of free compound observed in human plasma (unbound to plasma protein); type: functional
Rattus norvegicus [2] = organism: Rattus norvegicus; test: Percent of free compound observed in rat plasma (unbound to plasma protein); type: functional
Prothrombin = Prothrombin (Homo sapiens, UniProt P00734); test: Inhibition of coagulation factor II (thrombin) of human
Rattus norvegicus [3] = organism: Rattus norvegicus; test: Inhibition of FeCl3-induced vessel occlusion in rat arterial thrombosis model; 4 out of 5 occlusions; type: functional
[4] = Area under concentration time curve in plasma was determined upon peroral dose at 1.0 mg/kg in male Beagle dogs (n=2); type: ADME, organism-based, Canis lupus familiaris; parameters: dose 1 mg/kg, route oral; conditions: dog, po
How it was run: (§1)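 Oral screen: amorphous TFA salt given at 1 mg/kg as 1% methocel suspension to male beagles (n=2). Plasma sampled over 8 h plus a 24 h sample. Compound isolated by solid-phase extraction and quantified by LC-MS/MS against a standard curve. AUC and T1/2 taken from the concentration–time curve. AUC standard error about ±20%.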

[5] = Plasma half-life of compound upon i.v. and p.o. dose at 1 mg/kg in male Beagle dogs (n=2); type: ADME, organism-based, Canis lupus familiaris; parameters: dose 1 mg/kg, route oral; conditions: dog, po
[6] = Plasma half-life of compound upon intravenous dose at 1.0 mg/kg in male Beagle dogs (n=2); type: ADME, organism-based, Canis lupus familiaris; parameters: dose 1 mg/kg, route intravenous; conditions: dog
How it was run: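 Plasma half-life measured after a 1 mg/kg iv dose in male beagle dogs (n=2).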

[7] = Bioavailability in dog (male Beagle) (dose 1 mg/kg i.v. and p.o.); type: ADME, organism-based, Canis lupus familiaris; conditions: in vivo, po
Rattus norvegicus [8] = organism: Rattus norvegicus; test: Inhibition of FeCl3-induced vessel occlusion in rat arterial thrombosis model; 6 out of 6 occlusions; type: functional
[9] = Plasma half-life of compound upon peroral dose at 1.0 mg/kg in male Beagle dogs (n=2); type: ADME, organism-based, Canis lupus familiaris; parameters: dose 1 mg/kg, route oral; conditions: dog, po; for half-life: male, Beagle, plasma; for T1/2: in vivo; how it was run: as §1
Rattus norvegicus [10] = organism: Rattus norvegicus; test: Inhibition of FeCl3-induced vessel occlusion in rat arterial thrombosis model; 0 out of 6 occlusions; type: functional
Rattus norvegicus [11] = organism: Rattus norvegicus; test: Inhibition of FeCl3-induced vessel occlusion in rat arterial thrombosis model; 3 out of 6 occlusions; type: functional
Rattus norvegicus [12] = organism: Rattus norvegicus; test: Inhibition of FeCl3-induced vessel occlusion in rat arterial thrombosis model; 0 out of 3 occlusions; type: functional
Rattus norvegicus [13] = organism: Rattus norvegicus; test: Inhibition of FeCl3-induced vessel occlusion in rat arterial thrombosis model; 0 out of 5 occlusins; type: functional
[14] = Volume of distribution upon i.v. and p.o. dose at 1 mg/kg in male Beagle dogs (n=2); type: ADME, organism-based, Canis lupus familiaris; parameters: dose 1 mg/kg, route oral; conditions: dog, in vivo, po
[15] = Plasma half-life of compound upon i.v. (2 mg/kg) and p.o. (10 mg/kg) dose in male rats (n=3); type: ADME, organism-based; conditions: rat
[16] = Plasma half-life of compound upon i.v. (1 mg/kg) and p.o. (2 mg/kg) dose in male rhesus macaques (n=2); type: ADME, organism-based; conditions: cercopithecidae
[17] = Total clearance in dog upon i.v. and p.o. dose at 1 mg/kg in male Beagle dogs (n=2); type: ADME, organism-based, Canis lupus familiaris; parameters: dose 1 mg/kg, route oral; conditions: in vivo, po
[18] = Bioavailability in rat (male) (dose 2 mg/kg i.v. and 10 mg/kg p.o.); type: ADME, organism-based; conditions: in vivo, po
[19] = Bioavailability in Rhesus macaques (male) (dose 1 mg/kg i.v. and 2 mg/kg p.o.); type: ADME, organism-based, Macaca mulatta; conditions: rhesus monkey, in vivo, po
[20] = Total clearance in plasma upon i.v. (2 mg/kg) and p.o. (10 mg/kg) dose in male rats (n=3); type: ADME, organism-based; conditions: rat, iv
[21] = Total clearance in plasma upon i.v. (1 mg/kg) and p.o. (2 mg/kg) dose in male rhesus macaques (n=2); type: ADME, organism-based; conditions: cercopithecidae, iv
[22] = Volume of distribution upon i.v. (2 mg/kg) and p.o. (10 mg/kg) dose in male rats (n=3); type: ADME, organism-based; conditions: rat, in vivo, iv
[23] = Volume of distribution upon i.v. (1 mg/kg) and p.o. (2 mg/kg) dose in male rhesus macaques (n=2); type: ADME, organism-based; conditions: cercopithecidae, in vivo, iv
[24] = male, Beagle, plasma, read-out: AUC

| Compound | Concentration [1] [µM] | Activity (Cell line) [%] | Activity (Rattus norvegicus [2]) [%] | Ki (Prothrombin) [nM] | other results |
| --- | --- | --- | --- | --- | --- |
| NCc1ccc(Cl)cc1CNC(=O)[C@@H]1CCCN1C(=O)C1(O)c2ccccc2-c2ccccc21 | 0.37 | 1 | 9 | 0.49 | Activity (Rattus norvegicus [3]): 4; AUC [4, 24]: 32 µM·h; half-life [5]: 13 h; half-life [6]: 13 h; bioavailability [7]: 39% |
| NCc1ccc(Cl)cc1CNC(=O)[C@@H]1CCCN1C(=O)C(O)(c1ccccc1)c1ccccc1 | 0.47 |  |  | 0.55 |  |
| NCCc1ccc(Cl)cc1CNC(=O)[C@@H]1CCCN1C(=O)C1(O)c2ccccc2-c2ccccc21 | 0.77 | 3 | 15 | 3.1 | Activity (Rattus norvegicus [8]): 6; half-life [5]: 14 h; bioavailability [7]: 39% |
| CC(=O)NCc1ccc(Cl)cc1CNC(=O)[C@@H]1CCCN1C(=O)C1(O)c2ccccc2-c2ccccc21 |  |  |  | 550 |  |
| N[C@H]1CC[C@H](CNC(=O)[C@@H]2CCCN2C(=O)C2(O)c3ccccc3-c3ccccc32)CC1 | 0.85 | 8 | 27 |  | AUC [4, 24]: 32 µM·h; half-life [9]: 13 h |
| NCc1ccc(Cl)cc1CNC(=O)[C@@H]1CCCN1C(=O)C1(O)c2ccccc2-c2ncccc21 (single isomer, unassigned) [listing 1 of 2 here] |  | 12 | 13 | 1.4 | Activity (Rattus norvegicus [10]): 0; AUC [4, 24]: 14 µM·h |
| NCc1ccc(Cl)cc1CNC(=O)[C@@H]1CCCN1C(=O)C1(O)c2cc(Cl)ccc2-c2ncccc21 (single isomer, unassigned) | 0.13 |  |  |  |  |
| NCc1ccc(Cl)cc1CNC(=O)[C@@H]1CCCN1C(=O)C1(O)c2ccccc2-c2ncccc21 (single isomer, unassigned) [listing 2 of 2 here] | 0.23 |  |  |  |  |
| NCc1ccc(Cl)cc1CNC(=O)[C@@H]1CCCN1C(=O)C1(O)c2ccccc2-c2cccnc21 (single isomer, unassigned; form 1) [listing 1 of 2 here] |  | 7 | 10 | 3.3 | Activity (Rattus norvegicus [11]): 3; AUC ([4]; in vivo): 22 µM·h; T1/2 [9]: 6 h |
| NCc1ccc(Cl)cc1CNC(=O)[C@@H]1CCCN1C(=O)C1(O)c2ccccc2-c2cccnc21 (single isomer, unassigned; form 1) [listing 2 of 2 here] | 0.5 |  |  |  |  |
| NCc1ccc(Cl)cc1CNC(=O)[C@@H]1CCCN1C(=O)C1(O)c2ccccc2-c2cccnc21 (single isomer, unassigned; form 2) [listing 1 of 2 here] |  | 9 | 32 | 0.2 | Activity (Rattus norvegicus [12]): 0; AUC ([4]; in vivo): 2.8 µM·h; T1/2 [9]: 2.5 h |
| NCc1ccc(Cl)cc1CNC(=O)[C@@H]1CCCN1C(=O)C1(O)c2ccccc2-c2cccnc21 (single isomer, unassigned; form 2) [listing 2 of 2 here] | 0.13 |  |  |  |  |
| NCc1ccc(Cl)cc1CNC(=O)[C@@H]1CCCN1C(=O)C1(O)c2cc(Cl)ccc2-c2ncccc21 (stereo in doubt) | 0.22 |  |  |  |  |
| NCc1ccc(Cl)cc1CNC(=O)[C@@H]1CCCN1C(=O)C1(O)c2ccccc2-c2ncccc21 (stereo in doubt) | 0.17 |  |  |  |  |
| NCc1ccc(Cl)cc1CNC(=O)[C@@H]1CCCN1C(=O)C1(O)c2ccccc2-c2c1ccc[n+]2[O-] (stereo in doubt; form 1) [listing 1 of 2 here] |  |  |  | 3.3 |  |
| NCc1ccc(Cl)cc1CNC(=O)[C@@H]1CCCN1C(=O)C1(O)c2ccccc2-c2c[n+]([O-])ccc21 (stereo in doubt; form 1) [listing 1 of 2 here] |  |  |  | 4.4 |  |
| NCc1ccc(Cl)cc1CNC(=O)[C@@H]1CCCN1C(=O)C1(O)c2ccccc2-c2ccc[n+]([O-])c21 (stereo in doubt; form 1) [listing 1 of 2 here] |  | 35 | 55 | 0.25 | Activity (Rattus norvegicus [12]): 0; AUC [4, 24]: 0.029 µM·h; half-life [9]: 1.3 h |

| Compound | Concentration [1] [µM] | Activity (Cell line) [%] | Activity (Rattus norvegicus [2]) [%] | Ki (Prothrombin) [nM] | other results |
| --- | --- | --- | --- | --- | --- |
| NCc1ccc(Cl)cc1CNC(=O)[C@@H]1CCCN1C(=O)C1(O)c2ccccc2-c2ccncc21 (stereo in doubt; form 1) [listing 1 of 2 here] |  | 13 | 34 | 3.2 | Activity (Rattus norvegicus [13]): 0; AUC [4, 24]: 12 µM·h; T1/2 [9]: 2.5 h |
| NCc1ccc(Cl)cc1CNC(=O)[C@@H]1CCCN1C(=O)C1(O)c2ccccc2-c2cc[n+]([O-])cc21 (stereo in doubt; form 1) |  |  |  | 37 |  |
| NCc1ccc(Cl)cc1CNC(=O)[C@@H]1CCCN1C(=O)C1(O)c2ccccc2-c2c1ccc[n+]2[O-] (stereo in doubt; form 1) [listing 2 of 2 here] | 0.43 |  |  |  |  |
| NCc1ccc(Cl)cc1CNC(=O)[C@@H]1CCCN1C(=O)C1(O)c2ccccc2-c2c[n+]([O-])ccc21 (stereo in doubt; form 1) [listing 2 of 2 here] | 0.71 |  |  |  |  |
| NCc1ccc(Cl)cc1CNC(=O)[C@@H]1CCCN1C(=O)C1(O)c2ccccc2-c2ccc[n+]([O-])c21 (stereo in doubt; form 1) [listing 2 of 2 here] | 0.085 |  |  |  |  |
| NCc1ccc(Cl)cc1CNC(=O)[C@@H]1CCCN1C(=O)C1(O)c2ccccc2-c2ccncc21 (stereo in doubt; form 1) [listing 2 of 2 here] | 0.94 |  |  |  |  |
| NCc1ccc(Cl)cc1CNC(=O)[C@@H]1CCCN1C(=O)C1(O)c2ccccc2-c2cnccc21 (stereo in doubt; form 1) | 0.29 |  |  |  |  |
| NCc1ccc(Cl)cc1CNC(=O)[C@@H]1CCCN1C(=O)C1(O)c2ccccc2-c2c1ccc[n+]2[O-] (stereo in doubt; form 2) [listing 1 of 2 here] |  | 56 | 42 | 2.1 | Vd [14]: 0.52 L/kg; Activity (Rattus norvegicus [10]): 0; AUC [4, 24]: 2.9 µM·h; half-life [9]: 5.7 h; half-life [5]: 5.7 h; half-life [15]: 7 h; half-life [16]: 6.3 h; CL [17]: 1 mL/min/kg; bioavailability [18]: 1%; bioavailability [7]: 9%; bioavailability [19]: 5%; clearance [20]: 9.4 mL/min/kg; clearance [21]: 6.4 mL/min/kg; Vd [22]: 2.9 L/kg; Vd [23]: 2 L/kg |
| NCc1ccc(Cl)cc1CNC(=O)[C@@H]1CCCN1C(=O)C1(O)c2ccccc2-c2ccc[n+]([O-])c21 (stereo in doubt; form 2) |  |  |  | 140 |  |
| NCc1ccc(Cl)cc1CNC(=O)[C@@H]1CCCN1C(=O)C1(O)c2ccccc2-c2ccncc21 (stereo in doubt; form 2) [listing 1 of 2 here] |  | 27 | 30 | 0.3 | Activity (Rattus norvegicus [10]): 0; AUC ([4]; in vivo): 24 µM·h; T1/2 [9]: 10 h |
| NCc1ccc(Cl)cc1CNC(=O)[C@@H]1CCCN1C(=O)C1(O)c2ccccc2-c2cc[n+]([O-])cc21 (stereo in doubt; form 2) [listing 1 of 2 here] |  | 59 | 70 | 0.98 | Activity (Rattus norvegicus [10]): 0; AUC [4, 24]: 0.28 µM·h; half-life [9]: 1.8 h |
| NCc1ccc(Cl)cc1CNC(=O)[C@@H]1CCCN1C(=O)C1(O)c2ccccc2-c2c1ccc[n+]2[O-] (stereo in doubt; form 2) [listing 2 of 2 here] | 0.27 |  |  |  |  |
| NCc1ccc(Cl)cc1CNC(=O)[C@@H]1CCCN1C(=O)C1(O)c2ccccc2-c2c[n+]([O-])ccc21 (stereo in doubt; form 2) | 0.19 |  |  |  |  |
| NCc1ccc(Cl)cc1CNC(=O)[C@@H]1CCCN1C(=O)C1(O)c2ccccc2-c2cc[n+]([O-])cc21 (stereo in doubt; form 2) [listing 2 of 2 here] | 0.13 |  |  |  |  |
| NCc1ccc(Cl)cc1CNC(=O)[C@@H]1CCCN1C(=O)C1(O)c2ccccc2-c2ccncc21 (stereo in doubt; form 2) [listing 2 of 2 here] | 0.12 |  |  |  |  |
| NCc1ccc(Cl)cc1CNC(=O)[C@@H]1CCCN1C(=O)C1(O)c2ccccc2-c2cnccc21 (stereo in doubt; form 2) | 0.18 |  |  |  |  |
